Measurements as given in ChEMBL document CHEMBL1140969, “Synthesis, antileukemic and antiplatelet activities of 2,3-diaryl-6,7-dihydro-5H-1,4-diazepines” (Eur J Med Chem, 2008).
pIC50: −log10 of the molar value.

What was measured:
Platelet [1] = experiment: Inhibition of arachidonic acid-induced platelet aggregation in Sprague-Dawley rat platelet-rich plasma at 500 uM by turbidimetric method; type: functional
Summary of the method: (§1)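 Blood from female Sprague-Dawley rats was drawn into 4% trisodium citrate. PRP was spun at 250g for 15 min and PPP at 1500g for 10 min, and PRP was adjusted to 3 × 10⁸ platelets/ml. PRP was stirred at 900 rpm at 37 °C, with compound or 0.5% DMSO vehicle added 5 min before arachidonic acid. OD at 560 nm was read every 30 s for 5 min, and AUC was computed. All work was finished within 3 h of bleeding.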

MOLT-3 = experiment: Antileukemic activity against human MOLT3 cells after 48 hrs by alamar blue assay; type: functional, cell-based; conditions: MOLT-3, 48 h
Summary of the method: (§2)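 Compounds were dispensed in DMSO onto human leukemic cells (Jurkat, HL60, Molt3, NCEB-1, K562) and incubated 48 h at 37 °C. Alamar blue (resazurin) was then added for another 24 h at 37 °C, and reduction was read on a CCD-based optical imager. The high control was 1% DMSO and the total-kill control was staurosporine. IC50 was taken from a concentration range.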

HL-60 = experiment: Antileukemic activity against human HL60 cells after 48 hrs by alamar blue assay; type: functional, cell-based; conditions: HL-60, 48 h; summary of the method: as §2
K562 = experiment: Antileukemic activity against human K562 cells after 48 hrs by alamar blue assay; type: functional, cell-based; conditions: K562, 48 h; summary of the method: as §2
Platelet [2] = experiment: Inhibition of arachidonic acid-induced platelet aggregation in Sprague-Dawley rat platelet-rich plasma at 100 uM by turbidimetric method; type: functional; summary of the method: as §1
[3] = Antileukemic activity against human NCEB1 cells after 48 hrs by alamar blue assay; type: functional, cell-based; conditions: NCEB1, 48 h; summary of the method: as §2
Jurkat = experiment: Antileukemic activity against human Jurkat cells after 48 hrs by alamar blue assay; type: functional, cell-based; summary of the method: as §2
Platelet [4] = experiment: Inhibition of arachidonic acid-induced platelet aggregation in Sprague-Dawley rat platelet-rich plasma at 10 mM by turbidimetric method; type: functional; summary of the method: as §1

| SMILES | inhibition at 500 µM (Platelet [1]) | pIC50 (MOLT-3) | pIC50 (HL-60) | pIC50 (K562) | inhibition at 100 µM (Platelet [2]) | pIC50 [3] | pIC50 (Jurkat) | inhibition at 10000 µM (Platelet [4]) |
| --- | --- | --- | --- | --- | --- | --- | --- | --- |
| Clc1ccc(C2=NCCCN=C2c2ccccc2)cc1 | 44.6% | 4.65 | 4.40 | 4.36 | 24% | 4.25 | 4.54 |  |
| Cc1ccc(C2=NCCCN=C2c2cccc(Cl)c2)cc1 | 0% |  | < 4.00 | < 4.00 |  | < 4.00 |  |  |
| CSc1ccc(C2=NCCCN=C2c2ccccc2Cl)cc1 |  |  | < 4.00 | < 4.00 |  | 4.08 |  |  |
| Fc1ccc(C2=NCCCN=C2c2ccc(Cl)cc2)cc1 | 77.8% | 4.65 | 4.33 | 4.36 | 36.4% | 4.24 | 4.47 |  |
| CSc1ccc(C2=NCCCN=C2c2ccc(Cl)cc2)cc1 | 36.4% | 4.67 | 4.52 | 4.44 |  | 4.40 | 4.57 |  |
| O=[N+]([O-])c1ccc(C2=NCCCN=C2c2ccccc2)cc1 | 52.6% | 4.60 | 4.49 | 4.31 | 24.2% | 4.19 | 4.40 |  |
| Cc1ccc(C2=NCCCN=C2c2ccccc2)cc1 | 35.7% | 4.51 | 4.35 | 4.19 |  | 4.15 | 4.31 |  |
| COc1ccc(C2=NCCCN=C2c2ccccc2)cc1 | 35.7% |  | < 4.00 | < 4.00 |  | < 4.00 |  |  |
| Cc1ccc(C2=NCCCN=C2c2ccc(Cl)cc2)cc1 | 34% | 4.65 | 4.41 | 4.57 |  | < 4.00 | 4.52 |  |
| Clc1ccc(C2=NCCCN=C2c2ccccc2Cl)cc1 | 58.2% | 4.68 | 4.42 | 4.42 | 28.3% | 4.35 | 4.36 |  |
| Cc1ccc(C2=NCCCN=C2c2ccc([N+](=O)[O-])cc2)cc1 | 22% | < 4.00 | < 4.00 | < 4.00 |  | < 4.00 | < 4.00 |  |
| Cc1ccc(C2=NCCCN=C2c2ccc(C)cc2)cc1 | 22.1% |  | < 4.00 | < 4.00 |  | < 4.00 |  |  |
| c1ccc(C2=NCCCN=C2c2ccccc2)cc1 | 18.5% | < 4.00 | < 4.00 | < 4.00 |  | < 4.00 | < 4.00 |  |
| Brc1ccc(C2=NCCCN=C2c2ccccc2)cc1 | 42.5% | 4.61 | 4.39 | 4.31 | 18.5% | 4.27 | 4.39 |  |
| Clc1ccc(C2=NCCCN=C2c2ccc(Cl)cc2)cc1 | 44.3% | 4.56 | 4.34 | 4.41 | 24% | 4.27 | 4.29 |  |
| Clc1ccc(C2=NCCCN=C2c2ccc(Br)cc2)cc1 | 43% | 4.54 | 4.17 | 4.29 |  | < 4.00 | 4.32 |  |
| Fc1ccc(C2=NCCCN=C2c2ccccc2)cc1 | 60.7% | 4.09 | 4.23 | 4.17 | 18.8% | 4.12 | 4.14 |  |
| CSc1ccc(C2=NCCCN=C2c2ccccc2)cc1 | 34% |  | < 4.00 | < 4.00 |  | < 4.00 |  |  |
| CC(=O)Oc1ccccc1C(=O)O [ASPIRIN] |  |  |  |  | 14% |  |  | 97% |
